In the library only some 1.9% were active in any assay of this set; here they are far more common.
RanGTP-Imp inh: inhibitors of RanGTP-importin-beta interaction, primary screen, biochemical, FRET, CFP-Ran, YFP-importin-beta, homogeneous. cell-free CFP-Ran/YFP-importin-beta FRET ratio. inhibition, % (no concentration beside the values). 1.1% of 300,000 active. AID 2216;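 active = more than half of the replicate wells show a fall in the fluorescence ratio signal beyond about 16%, limit read from the data, passing the limit was not always enough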;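 note: 0% = DMSO wells and 100% = Ran loaded with GDP instead of GTP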
HDAC3 inh: human HDAC3 inhibition; O15379; recombinant HDAC3, fluorogenic peptide/trypsin coupled, fluorescence; inhibition, % at 8.3 µM; 0.15% of 320,000 active; AID 2718; in the data active = inhibition above about 26%, passing the limit was not always enough
Runt-SMMHC FRET: blocks binding of human RUNX1 Runt domain to CBFb-SMMHC | inhibition, % at 20 µM | 0.74% of 220,000 active | Q01196+Q13951 | Cerulean-Runt/Venus-CBFb-SMMHC FRET ratio 530/480, 1 h;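 active = mean inhibition across duplicate retests at 20 µM reaching about 50%, limit read from the data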;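 note: 0% = DMSO wells and 100% = wells with excess untagged CBFb-SMMHC; inhibitors lower the FRET ratio by blocking Runt binding to CBFb-SMMHC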
Target sequence (Q01196 whole entry, looked up, the tested form may be a part): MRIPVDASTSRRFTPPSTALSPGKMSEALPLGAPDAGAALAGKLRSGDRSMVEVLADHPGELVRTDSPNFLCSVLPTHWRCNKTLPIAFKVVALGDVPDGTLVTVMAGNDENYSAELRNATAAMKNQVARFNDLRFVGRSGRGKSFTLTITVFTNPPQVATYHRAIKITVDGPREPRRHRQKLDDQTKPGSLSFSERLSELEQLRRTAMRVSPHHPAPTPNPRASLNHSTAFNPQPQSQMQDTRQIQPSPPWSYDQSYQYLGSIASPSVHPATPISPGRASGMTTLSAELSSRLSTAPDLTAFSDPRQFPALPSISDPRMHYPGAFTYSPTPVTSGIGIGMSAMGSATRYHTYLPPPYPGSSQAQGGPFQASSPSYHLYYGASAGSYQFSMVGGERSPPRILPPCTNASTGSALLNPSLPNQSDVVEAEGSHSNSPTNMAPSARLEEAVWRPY
Target sequence (Q13951 whole entry, looked up, the tested form may be a part): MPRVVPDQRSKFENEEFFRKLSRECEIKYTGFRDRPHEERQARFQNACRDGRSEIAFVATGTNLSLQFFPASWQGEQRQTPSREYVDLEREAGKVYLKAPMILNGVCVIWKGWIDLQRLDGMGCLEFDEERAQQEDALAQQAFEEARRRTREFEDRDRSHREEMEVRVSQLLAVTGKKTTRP
CaV13 ICDI inh: Disruptors of the CACNA1D IQ motif to Ca2+-dependent inactivation inhibitor domain association, primary screening, Förster resonance energy transfer in intact living …; HEK cells, CFP/YFP FRET ICDI-IQ, plate reader, 10 min; percent FRET-ratio fall versus neutral wells; inhibition, % at 12.3 µM; 0.098% of 340,000 active;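 active = mean replicate inhibition of at least 30% and at least 1% of replicates passing that level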;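 note: 0% = median of the neutral control wells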
Runt-CBFb FRET: blocks binding of human RUNX1 Runt domain to CBFb. Cerulean-Runt/Venus-CBFb FRET ratio 530/480, 1 h. inhibition, % at 20 µM. 0.46% of 220,000 active;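 active = inhibition over about 50% at 20 µM in the single-dose screen, limit read from the data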;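 note: 0% = DMSO wells and 100% = excess unlabeled CBFb competitor control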
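test system = Cerulean-Runt domain fusion protein, energy donor | probe or stimulus = Venus-CBFb binding partner, 100 nM | incubation = two 1 h room-temperature incubations shielded from light | detection = fluorescence energy transfer, 422 nm excitation, 530/480 nm emission | measure = loss of energy transfer signal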
LANA-H2A inh: blocks KSHV LANA binding to histone H2A/H2B | cell-free LANA-H2A/H2B peptide, fluorescence polarization | 0.6% of 320,000 active | Q9QR71 | inhibition, % (no concentration beside the values); in the data active = inhibition mostly above about 10%, no sharp cut-off; inactive = mostly below about 6.7%
YIC counter: counter-screen for RanGTP-importin-beta inhibitors: YIC FRET probe; shares compounds with RanGTP-Imp inh; Purified YIC probe, intramolecular FRET ratio YFP/CFP; IC50, µM; 40% of 1,000 active; AID 435026;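 active = fitted half-maximal inhibitory concentration no more than tenfold above the top dose tested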
Active calls of the source: *; i = inactive; ? = inconclusive; · = not tested or not shown.

SMILES	RanGTP-Imp inh	HDAC3 inh	Runt-SMMHC FRET	CaV13 ICDI inh	Runt-CBFb FRET	LANA-H2A inh	YIC counter
CCOc1ccccc1NC(=O)N1CCC(NC(=O)c2ccccc2C)CC1	?	-5.2	2.4	-4.3	0.2	-3.4	·
CC(=O)Nc1cc(C(=O)N(C)Cc2ccco2)ccc1Sc1ccc(Cl)cc1	17.5*	-0.4	-1.9	-4.3	-0.8	1.2	>50
CCOC(=O)C1=C(C)NC2=C(C(=O)C(C(=O)OCC)C(c3ccccc3OC)C2)C1c1ccccn1 (stereo not given)	18.3*	-5.5	83.2*	2.0	20.8	-1.3	23.2*
CCCCc1cc(=O)oc2c(C)c(OCC(=O)NCc3ccccn3)ccc12	30.6*	0.3	·	-7.1	·	0.5	>50
C=C(C)CNC(=O)c1ccc2nc(Cc3ccc(OC)cc3)oc2c1	-6.2	4.4	·	-1.7	·	-0.5	·
Cn1c(C(=O)O)c(CC(=O)Nc2ccc3c(c2)OCCO3)c2ccccc21	-0.6	11.8	0.5	-4.9	0.0	5.8	·
CCCOC(=O)CSC1=C(C#N)C(c2ccccc2OC)C(C#N)C(=O)N1 (stereo not given)	25.7*	1.2	0.7	-1.0	2.9	-1.9	>50
CC(C)C(=O)Nc1ncc(Cc2ccccc2Cl)s1	-1.5	-2.1	-0.3	-2.6	-1.4	-0.5	·
CCc1cc2c(=O)nc3n(c2s1)Cc1ccccc1/C3=C(/O)c1ccc(F)cc1	-109.9	3.5	57.8	·	-74.3	7.3	·
O=c1c2ccccc2sc2ccc(C#CC3(O)CCCCC3)cc12	30.2*	6.0	·	-10.4	·	3.4	21.8*
COc1cc(NS(=O)(=O)c2ccc(NC(=S)NC(=O)/C=C/c3ccco3)cc2)ncn1	-0.4	·	7.6	9.5	15.3	·	·
Cc1ccccc1-n1c(=O)cc(N2CC(C)OC(C)C2)[nH]c1=O (stereo not given)	63.2*	0.2	-1.4	-6.0	-4.8	-3.2	>50
O=C(CSc1nc2ccccc2n1CC(=O)N1CCCCC1)N1CCCCC1	0.6	-2.6	-6.8	-4.3	-1.0	-0.2	·
Cc1ccc(C(=O)N/N=c2\oc3ccccc3cc2C(N)=O)cc1	-5.1	-0.5	·	-6.3	·	2.7	·
CCCc1nnc(NC(=O)CCN2C(=O)c3ccccc3C2=O)s1	0.6	6.1	-0.7	-5.7	1.8	3.1	·
O=C(CN1CCN(S(=O)(=O)c2ccccc2)CC1)Nc1ccc(N2CCOCC2)cc1	7.5	-1.8	-3.3	-2.8	1.7	5.0	·
CCOC(=O)c1ccc(-c2ccc3c(=O)c4ccccc4n(C)c3c2)cc1F	43.7*	-5.3	·	-1.0	·	-0.5	1.29*
O=C(c1ccncc1)N1N=C(C2CC2)CC1(O)C(F)(F)F (stereo not given)	1.2	-14.8	4.1	-17.2	2.1	0.8	·
CCc1nnc(NS(=O)(=O)c2ccc(NC(=O)c3cc4ccccc4oc3=O)cc2)s1	-4.2	-0.8	-2.5	-1.5	-2.9	-0.5	·
COc1cc(NC(=O)c2cc(-c3cccs3)on2)cc(OC)c1OC	28.1*	·	-2.8	-4.4	-2.0	·	>50
C=CCOc1c(Br)cc(CNc2ccc(NC(=O)C(C)C)c(OC)c2)cc1OC	26.5*	11.4	-37.0	-3.3	-14.1	5.9	>50
COC(=O)C1=CN(Cc2ccccc2)C=C(C(=O)OC)C1c1cc(F)ccc1F	23.8*	-41.8	·	-2.5	·	2.4	20.9*
Cc1ccc(Nc2nc(N)[nH]c(=O)c2N=O)cc1	28.9*	1.6	40.9	-19.3	2.4	-4.5	18.9*
O=C(c1ccccc1)c1cc2ccc(O)cc2oc1=O	27.4*	0.4	174.0*	-4.7	·	41.4*	18.2*
O=S(=O)(Nc1nnc(C2CCCCC2)s1)c1ccc(F)cc1	0.3	0.1	·	-7.2	·	-2.8	·
SMILES	RanGTP-Imp inh	HDAC3 inh	Runt-SMMHC FRET	CaV13 ICDI inh	Runt-CBFb FRET	LANA-H2A inh	YIC counter
COc1ccc(-c2ccc(-c3noc(-c4cccc(OC)c4)n3)c(OC)n2)cc1	8.8	-6.1	-15.4	-9.8	-0.7	-0.7	·
Cc1cccn2c(=O)c3cc(S(=O)(=O)c4ccccc4)c(=N)n(Cc4ccc(F)cc4)c3nc12	-1.9	0.9	·	-3.3	·	2.1	·
Cc1ccc(-c2nc3cc(N)ccc3o2)cc1	20.5*	7.0	-4.9	-3.6	-1.5	1.8	>50
O=C(/C=C/c1cccs1)Nc1ccc([N+](=O)[O-])cc1	18.8*	4.7	-0.5	-1.9	-6.0	0.6	>50
Cc1ccnc(NC(=O)c2cccc(S(=O)(=O)Nc3ccc(C)cc3C)c2)c1	·	-0.3	·	-6.9	·	-2.5	·
O=C(Cn1c2ccccc2c(=O)c2ccccc21)Nc1ccccc1F	35.8*	-83.1	83.4	0.4	119.1*	4.0	6.63*
NC(=O)c1sc2nccc(Nc3ccccc3)c2c1N	39.1*	-3.7	42.5	-4.6	23.2	-2.1	>50
Oc1ccccc1C1=NN(c2ccccc2)C(c2ccc(F)cc2)C1 (stereo not given)	-2.7	-5.7	·	-12.6	·	3.0	·
COC(=O)c1ccccc1S(=O)(=O)N1CCC(C(=O)OC(C)C(=O)NC(N)=O)CC1 (stereo not given)	0.4	-0.1	1.2	-6.6	-2.3	-6.2	·
O=C(CCN1C(=O)COc2ccccc21)N1CCCCC1	23.7*	-1.0	3.3	-10.1	0.9	1.8	>50
CC(C)Cc1ccc(CN2CCC(n3nccc3NC(=O)C3CCCC3)CC2)cc1	21.6*	4.4	·	·	·	-0.6	>50
CC(C)(O)C#Cc1ccc(C(=O)N2CCN(c3ccc(Cl)cc3)CC2)cc1	?	-0.7	1.6	0.5	·	-3.5	·
Cc1cnc(=O)[nH]c1SCC(=O)c1ccc(F)cc1	16.3*	-6.0	·	-13.9	·	5.9	>50
C[C@@H]1NC(=O)[C@H](CCC(N)=O)NC(=O)c2cc([N+](=O)[O-])cc(I)c2NCC[C@@H](C(N)=O)NC1=O	·	5.0	-2.4	·	-0.4	-2.2	·
O=C(COC(=O)c1cccnc1Nc1ccccc1F)NCCN1C(=O)CSC1=O	27.4*	6.4	-2.8	-9.4	0.8	6.2	>50
CCc1ccc(N2CC(C(=O)N/N=C/c3ccccc3)CC2=O)cc1 (stereo not given)	0.0	2.2	·	-1.1	·	2.8	·
CCC(C)c1ccc(OCC(=O)O)cc1 (stereo not given)	24.4*	2.2	-3.0	-4.3	3.2	3.2	>50
COc1ccc(-n2c(SCC(=O)Nc3cccc4ccccc34)nc(O)cc2=O)cc1	-2.8	-0.9	-1.1	-4.7	2.0	-7.4	·
CCOC(=O)C1=C(C)NC2=C(C(=O)C(C(=O)OCC)C(c3cccc(OC)c3)C2)C1c1ccccn1 (stereo not given)	26.3*	8.7	88.8*	·	35.1	-2.8	21.4*
Cc1noc(C)c1COc1ccc(C(=O)N(C)CCOc2ccccc2)cc1	·	1.5	·	-1.4	·	-0.4	·
